Data: publication PMC6045484 (ACS Omega, 2018)
In brackets after ≈: the same amount, converted by molar mass. Entries after “also recorded” stand apart in the source; their conditions may differ.

How the values were obtained:
P. falciparum (D6) = test: in vitro antimalarial activity, plasmodial LDH; type: cell-based, Plasmodium falciparum; conditions: Plasmodium falciparum, D6, 72 h, read-out: P. falciparum (D6) IC50
P. falciparum (W2) = test: in vitro antimalarial activity, plasmodial LDH; type: cell-based, Plasmodium falciparum; conditions: Plasmodium falciparum, W2, 72 h, read-out: P. falciparum (W2) IC50, CQ-resistant W2 strain, 72 h
Summary of the method: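 P. falciparum-infected erythrocytes (2% parasitemia, 2% hematocrit) in RPMI 1640 with 10% human serum and 60 μg/mL amikacin. Exposed to test compound dilutions for 72 h at 37 °C under 90% N2/5% O2/5% CO2. LDH measured with Malstat reagent (30 min, room temperature), then NBT/PES for 1 h in the dark, stopped with 5% acetic acid, read at 650 nm. IC50 from dose-response curves.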

[1] = system: SK-MEL, KB, BT-549, SK-OV-3, VERO and LLC-PK1 cells; test: cytotoxicity, neutral red uptake assay; type: cell-based, mammalian; conditions: highest test concentration 4760 ng/mL
Summary of the method: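 Cells seeded at 25 000/well and allowed 24 h to reach confluence. Test compound was then added and incubated 48 h. Viable cells were counted by a modified neutral red uptake method. The panel was four human cancer lines and two noncancerous mammalian kidney lines. Doxorubicin served as positive control and DMSO as negative control.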

[2] = system: P. berghei (sensitive strain); test: blood-schizontocidal activity against P. berghei infection in mice; type: in vivo, Plasmodium berghei; conditions: Swiss mice
Summary of the method: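 Swiss mice of either sex (about 15–20 g, same age), six per group, inoculated intraperitoneally on day 0 with 1 × 10^7 infected erythrocytes from a donor mouse. Oral test compound at 100, 50, 25 or 10 mg/kg, CQ diphosphate (10 mg/kg/day × 4) or vehicle started 4 h later, on D0 to D+3. Giemsa tail-blood smears on D+4 and D+7. Curative: parasites eliminated, no relapse, all mice surviving to D+60.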

[3] = system: L. donovani promastigotes; test: in vitro antileishmanial activity, alamarBlue assay; type: cell-based, Leishmania donovani; conditions: Leishmania donovani, 48 h; for IC50: read-out: L. donovani IC50, promastigotes, 48 h; for IC90: read-out: L. donovani IC90, promastigotes, 48 h
C. albicans ATCC90028 = test: in vitro antifungal activity; type: cell-based, Candida albicans; conditions: Candida albicans; for IC50: ATCC90028, read-out: C. albicans IC50; for MFC: ATCC90028, read-out: C. albicans MFC; for MIC: ATCC90028, read-out: C. albicans MIC
Summary of the method: (§1)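 Modified NCCLS broth method in Sabouraud dextrose. Inoculum set by OD630 to 1.5 × 10^3 CFU/mL. Test compound serially diluted in 20% DMSO/saline, duplicate wells, up to 20 μg/mL. Incubated 70–74 h at 35 °C; 530 nm read before and after. IC50 is 50% growth inhibition; MIC is no detectable growth. MFC from clear wells subcultured on agar. Amphotericin B control.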

C. neoformans ATCC90113 = test: in vitro antifungal activity; type: cell-based, Cryptococcus neoformans; conditions: Cryptococcus neoformans; for IC50: ATCC90113, read-out: C. neoformans IC50; for MFC: ATCC90113, read-out: C. neoformans MFC; for MIC: ATCC90113, read-out: C. neoformans MIC
Summary of the method: as §1

A. fumigatus ATCC 90906 = test: in vitro antifungal activity; type: cell-based, Aspergillus fumigatus; conditions: Aspergillus fumigatus; for IC50: ATCC90906, read-out: A. fumigatus IC50; for MFC: ATCC90906, read-out: A. fumigatus MFC; for MIC: ATCC90906, read-out: A. fumigatus MIC
Summary of the method: as §1

SA (ATCC29213) = test: in vitro antibacterial activity; type: cell-based; conditions: Staphylococcus aureus; for IC50: ATCC29213, read-out: IC50 (concentration that affords 50% growth inhibition), SA; for MBC: ATCC29213, read-out: MBC (minimum bactericidal concentration), SA; for MIC: ATCC29213, read-out: MIC, SA
Summary of the method: (§2)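 Test compound serially diluted in 20% DMSO/saline and plated in duplicate, up to 20 μg/mL. Inoculum in cation-adjusted Mueller–Hinton broth, pH 7.3, set by OD630 to 5 × 10^5 CFU/mL. Incubated 16–20 h at 35 °C; 530 nm read before and after. IC50 is 50% growth inhibition; MIC is no detectable growth. MBC from clear wells subcultured on agar. Ciprofloxacin control.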

MRSA (ATCC33591) = test: in vitro antibacterial activity; type: cell-based, methicillin-resistant Staphylococcus aureus; conditions: Staphylococcus aureus, ATCC33591|MRSA, read-out: MIC, MRSA
Summary of the method: as §2

[4] = system: M. intracellulare (ATCC23068); test: in vitro antibacterial activity, modified alamarBlue procedure; type: cell-based, Mycobacterium intracellulare; conditions: Mycobacterium intracellulare; for IC50: ATCC23068, read-out: IC50 (concentration that affords 50% growth inhibition), M. intracellulare; for MBC: ATCC23068, read-out: MBC (minimum bactericidal concentration), M. intracellulare; for MIC: ATCC23068, read-out: MIC, M. intracellulare
Summary of the method: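 Modified alamarBlue microplate method. Test compound serially diluted in 20% DMSO/saline, duplicate wells, up to 20 μg/mL. Inoculum 2.0 × 10^6 CFU/mL in Middlebrook 7H9 with OADC, pH 7.3, containing 5% alamarBlue. Incubated 70–74 h at 37 °C, 10% CO2; fluorescence 544ex/590em read before and after. MIC: no blue-to-pink change. MBC by subculturing blue wells on agar. Ciprofloxacin control.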

SMILES | IC50 (P. falciparum (D6)) [µg/mL] | IC50 (P. falciparum (W2)) [µg/mL] | cytotoxicity CTX [1] | P. berghei blood-schizontocidal activity (mice cured/treated) ([2]; 100 mg/kg/day × 4, oral) | IC50 (C. albicans ATCC90028) [µg/mL] | MFC (C. albicans ATCC90028) [µg/mL] | MIC (C. albicans ATCC90028) [µg/mL] | IC50 (C. neoformans ATCC90113) [µg/mL] | MFC (C. neoformans ATCC90113) [µg/mL] | MIC (C. neoformans ATCC90113) [µg/mL] | IC50 (A. fumigatus ATCC 90906) [µg/mL] | MFC (A. fumigatus ATCC 90906) [µg/mL] | MIC (A. fumigatus ATCC 90906) [µg/mL] | IC50 (SA (ATCC29213)) [µg/mL] | MBC (SA (ATCC29213)) [µg/mL] | MIC (SA (ATCC29213)) [µg/mL] | MIC (MRSA (ATCC33591)) [µg/mL] | IC50 [4] [µg/mL] | MBC [4] [µg/mL] | MIC [4] [µg/mL] | other results
CCCCOc1c(OC)cc(NC(C)CCCN)c2nc(C(C)(C)C)cc(C)c12 (centres unmarked) [compound 50, N^4-(5-Butoxy-2-tert-butyl-6-methoxy-4-methylquinolin-8-yl)pentane-1,4-diamine] | 2.2 (≈ 5.48 µM) | 0.98 (≈ 2.44 µM) | NC (NC, not cytotoxic up to 4760 ng/mL (4.76 μg/mL)) | curative (6/6) | 15 (≈ 37.4 µM) | > 20 | > 20 | 0.58 (≈ 1.44 µM) | 2.5 (≈ 6.23 µM) | 1.25 (≈ 3.11 µM) | 14.7 (≈ 36.6 µM) | > 20 | > 20 | 3.49 (≈ 8.69 µM) | 10 (≈ 24.9 µM) | 5 (≈ 12.5 µM) | 5 (≈ 12.5 µM) | 5.97 (≈ 14.9 µM) | 20 (≈ 49.8 µM) | 10 (≈ 24.9 µM) | P. berghei blood-schizontocidal activity (mice cured/treated) ([2]; 50 mg/kg/day × 4, oral): suppressive activity; also recorded: active (4/6); IC50 [3]: 1.5 µg/mL (≈ 3.74 µM); IC90 [3]: 3.65 µg/mL (≈ 9.09 µM)
CCCCCOc1c(OC)cc(NC(C)CCCN)c2nc(C(C)(C)C)cc(C)c12 (centres unmarked) [compound 51, N^4-(5-Pentyloxy-2-tert-butyl-6-methoxy-4-methylquinolin-8-yl)pentane-1,4-diamine] | 4.5 (≈ 10.8 µM) | 3.8 (≈ 9.14 µM) | NC (NC, not cytotoxic up to 4760 ng/mL (4.76 μg/mL)) | inactive (0/6) | > 20 | > 20 | > 20 | 4.45 (≈ 10.7 µM) | 20 (≈ 48.1 µM) | 20 (≈ 48.1 µM) | > 20 | > 20 | > 20 | 18.9 (≈ 45.5 µM) | > 20 | > 20 | 20 (≈ 48.1 µM) | 10.8 (≈ 25.9 µM) | 20 (≈ 48.1 µM) | 20 (≈ 48.1 µM) | IC50 [3]: 16.2 µg/mL (≈ 38.9 µM); IC90 [3]: 23.9 µg/mL (≈ 57.4 µM)
CCCCCCOc1c(OC)cc(NC(C)CCCNC(=O)C(N)CCCCN)c2nc(C(C)(C)C)ccc12 (centres unmarked) [compound 99, 2,6-Diamino-N-(4-(2-tert-butyl-5-(hexyloxy)-6-methoxyquinolin-8-ylamino)-pentyl)hexanamide] | 0.09 (≈ 0.166 µM) | 0.036 (≈ 0.0662 µM) | NC (NC, not cytotoxic up to 4760 ng/mL (4.76 μg/mL)) | 100% cure and curative (6/6) | > 20 | > 20 | > 20 | 18.6 (≈ 34.3 µM) | > 20 | > 20 | > 20 | > 20 | > 20 | > 20 | > 20 | > 20 | > 20 | > 20 | > 20 | > 20 | P. berghei blood-schizontocidal activity (mice cured/treated) ([2]; 25 mg/kg/day × 4, oral): inactive (0/6); P. berghei blood-schizontocidal activity (mice cured/treated) ([2]; 50 mg/kg/day × 4, oral): suppressive activity; also recorded: active (3/6)
CCCCCCCOc1c(OC)cc(NC(C)CCCNC(=O)C(N)CCCNC(=N)N)c2nc(C(C)(C)C)ccc12 (centres unmarked) [compound 111, 2-Amino-N-(4-(2-tert-butyl-5-(heptyloxy)-6-methoxyquinolin-8-ylamino)pentyl)-5-guanidinopentanamide] | 0.39 (≈ 0.666 µM) | 0.24 (≈ 0.41 µM) | NC (NC, not cytotoxic up to 4760 ng/mL (4.76 μg/mL)) | 100% cure and curative (6/6) | > 20 | > 20 | > 20 | 13.2 (≈ 22.6 µM) | > 20 | > 20 | > 20 | > 20 | > 20 | > 20 | > 20 | > 20 | > 20 | > 20 | > 20 | > 20 | P. berghei blood-schizontocidal activity (mice cured/treated) ([2]; 25 mg/kg/day × 4, oral): inactive (0/6); P. berghei blood-schizontocidal activity (mice cured/treated) ([2]; 50 mg/kg/day × 4, oral): 100% cure and curative (6/6)
CCCCCCCCOc1c(OC)cc(NC(C)CCCNC(=O)C(N)Cc2ccccc2)c2nc(C(C)(C)C)ccc12 (centres unmarked) [compound 121, 2-Amino-N-(4-(2-tert-butyl-6-methoxy-5-(octyloxy)quinolin-8-ylamino)pentyl)-3-phenylpropanamide] | > 4.76 | > 4.76 | NC (NC, not cytotoxic up to 4760 ng/mL (4.76 μg/mL)) | 100% cure and curative (6/6) | > 20 | > 20 | > 20 | 17.3 (≈ 29.3 µM) | > 20 | > 20 | > 20 | > 20 | > 20 | 7.79 (≈ 13.2 µM) | > 20 | > 20 | > 20 | > 20 | > 20 | > 20 | P. berghei blood-schizontocidal activity (mice cured/treated) ([2]; 25 mg/kg/day × 4, oral): inactive (0/6); P. berghei blood-schizontocidal activity (mice cured/treated) ([2]; 50 mg/kg/day × 4, oral): suppressive activity; also recorded: active (3/6); IC50 [3]: 11.8 µg/mL (≈ 20 µM); IC90 [3]: 28.7 µg/mL (≈ 48.5 µM)
